Results on four compounds are retold here after ChEMBL document CHEMBL3351517, “Psychrophilins E-H and versicotide C, cyclic peptides from the marine-derived fungus Aspergillus versicolor ZLN-60” (J Nat Prod, 2014).

Molecules are shown by their SMILES. Active and inactive are the calls of the source. The calls are words filed in the database; no cut-off is given here. Positions of bridges follow the written chain, without caps; N, C: chain ends. Non-standard residues stand in square brackets, D forms with d. Residues, ends and D or L forms follow the SMILES beside them. NMeW = CN[C@@H](Cc1c[nH]c2ccccc12)C(=O)O; 2Abz = Nc1ccccc1C(=O)O

Format in all cases: functional, cell-based
One experiment relates to HeLa. Kind of experiment: Cytotoxicity against human HeLa cells by SRB assay. Background: The SRB assay estimates cell density from bound dye.
The subject of a further experiment is A549. Nature of the experiment: Cytotoxicity against human A549 cells by SRB assay.
In another experiment the test system is SMMC-7721. Kind of experiment: Cytotoxicity against human SMMC7721 cells by SRB assay.
In a further experiment the test system is HepG2. Kind of experiment: Lipid-lowering activity in human HepG2 cells assessed as reduction in oleic acid-elicited intracellular lipid accumulation at 10 uM after 6 hrs by Oil Red O staining method. In outline: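 HepG2 cells were kept in DMEM with 10% FBS and penicillin/streptomycin (100 μg/mL). At 70−80% confluence, cells were loaded with oleic acid (100 μM in DMEM) for 12 h. They were then exposed to test agent (10 μM) in DMEM/100 μM oleic acid for a further 6 h. Simvastatin served as positive control and DMEM/oleic acid as blank. Lipid was read by Oil Red O staining.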

`CC(=O)N(C)[C@@H]1C(=O)N2CCC[C@H]2C(=O)Nc2ccccc2C(=O)n2cc(c3c(O)cccc32)[C@H]1O`: the IC50 in the experiment on HeLa, with A549 and with SMMC-7721 was over 100 µM in each case.
Take `CC(=O)N(C)[C@@H]1C(=O)N2CCC[C@H]2C(=O)Nc2ccccc2C(=O)n2cc(c3ccccc32)[C@H]1O`: the IC50 with HeLa, in the experiment with A549 and in the experiment on SMMC-7721 was over 100 µM each time. The outcome in the experiment with HepG2 was Active.
For the compound `CC(=O)N(C)[C@H]1Cc2cn(c3ccccc23)C(=O)c2ccccc2NC(=O)[C@@H]2CCCN2C1=O` (Ac-[NMeW]-Pro-[2Abz]; lactam 1-C), the IC50 in the experiment on HeLa, with A549 and in the experiment with SMMC-7721 was over 100 µM throughout.
In the case of `CC(=O)N[C@H]1Cc2cn(c3ccccc23)C(=O)c2ccccc2NC(=O)[C@@H]2CCCN2C1=O` (Ac-Trp-Pro-[2Abz]; lactam 1-C), the IC50 in the experiment on HeLa, with A549 and with SMMC-7721 was over 100 µM throughout.

One may read the IC50 as the concentration that gives 50% inhibition. Low values mean greater potency, high ones weaker potency.
